# Measurements: ChEMBL document CHEMBL4689842, “EUbOPEN Chemogenomics Library wave 1” (2021)
# Test system: HEK-293T
# Experiment: Multiplex assay against HEK293T;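 as to Population Tubulin-Different-Phenotype (%): share of the cells with healthy nuclei that show this phenotype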
# Type: toxicity, cell-based
# Conditions: human
# How it was run: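 Values for tubulin, mitochondrial-mass and membrane-permeability phenotypes are per cents of cells with healthy nuclei. These cells were identified by CellPathfinder machine-learning gating of live cells that had been stained at seeding with Hoechst33342, BioTracker Green Microtubule Cytoskeleton Dye, MitoTracker Red and Annexin V Alexa Fluor 680 and imaged on a CQ1 microscope at 37°C and 5% CO2 after compound addition. The gating first set Hoechst high-intensity objects apart from normal cells, then split normal cells into healthy, pyknosed or fragmented nuclei, and pyknosed cells into mitotic or apoptotic.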
# [1] = 12 h, 1 µM, compound concentration 1 uM, replicate 1
# [2] = 12 h, 1 µM, compound concentration 1 uM, replicate 2
# [3] = 12 h, 10 µM, compound concentration 10 uM, replicate 1
# [4] = 12 h, 10 µM, compound concentration 10 uM, replicate 2
# [5] = 24 h, 1 µM, compound concentration 1 uM, replicate 1
# [6] = 24 h, 1 µM, compound concentration 1 uM, replicate 2
# [7] = 24 h, 10 µM, compound concentration 10 uM, replicate 1
# [8] = 24 h, 10 µM, compound concentration 10 uM, replicate 2
# [9] = 48 h, 1 µM, compound concentration 1 uM, replicate 1
# [10] = 48 h, 1 µM, compound concentration 1 uM, replicate 2
# [11] = 48 h, 10 µM, compound concentration 10 uM, replicate 1
# [12] = 48 h, 10 µM, compound concentration 10 uM, replicate 2
structure (smiles),measurement,setting,value
CC(C)OC(=O)N1CCC(Oc2ncnc3c2cnn3-c2ccc(S(C)(=O)=O)cc2F)CC1,Population Apoptotic (%),[1],57%
same,Population Fragmented Nuclei (%),[1],8%
same,Population Healthy Nuclei (%),[1],35%
same,Population Hoechst High Intensity Objects (%),[1],14%
same,Population Membrane Permeable-Phenotype (%),[1],4%
same,Population Mitochondria Different-Phenotype (%),[1],80%
same,Population Mitotic Cells (%),[1],42%
same,Population Normal (%),[1],85%
same,Population Pyknosed Nuclei (%),[1],56%
same,Population Tubulin-Different-Phenotype (%),[1],39%
same,Total Cell Count,[1],225
same,Population Apoptotic (%),[2],12%
same,Population Fragmented Nuclei (%),[2],5%
same,Population Healthy Nuclei (%),[2],49%
same,Population Hoechst High Intensity Objects (%),[2],4%
same,Population Membrane Permeable-Phenotype (%),[2],5%
same,Population Mitochondria Different-Phenotype (%),[2],11%
same,Population Mitotic Cells (%),[2],87%
same,Population Normal (%),[2],95%
same,Population Pyknosed Nuclei (%),[2],44%
same,Population Tubulin-Different-Phenotype (%),[2],9%
same,Total Cell Count,[2],220
same,Population Apoptotic (%),[3],53%
same,Population Fragmented Nuclei (%),[3],16%
same,Population Healthy Nuclei (%),[3],32%
same,Population Hoechst High Intensity Objects (%),[3],18%
same,Population Membrane Permeable-Phenotype (%),[3],6%
same,Population Mitochondria Different-Phenotype (%),[3],93%
same,Population Mitotic Cells (%),[3],46%
same,Population Normal (%),[3],81%
same,Population Pyknosed Nuclei (%),[3],51%
same,Population Tubulin-Different-Phenotype (%),[3],61%
same,Total Cell Count,[3],186
same,Population Apoptotic (%),[4],5%
same,Population Fragmented Nuclei (%),[4],5%
same,Population Healthy Nuclei (%),[4],45%
same,Population Hoechst High Intensity Objects (%),[4],3%
same,Population Membrane Permeable-Phenotype (%),[4],8%
same,Population Mitochondria Different-Phenotype (%),[4],15%
same,Population Mitotic Cells (%),[4],94%
same,Population Normal (%),[4],96%
same,Population Pyknosed Nuclei (%),[4],49%
same,Population Tubulin-Different-Phenotype (%),[4],20%
same,Total Cell Count,[4],220
same,Population Apoptotic (%),[5],51%
same,Population Fragmented Nuclei (%),[5],11%
same,Population Healthy Nuclei (%),[5],39%
same,Population Hoechst High Intensity Objects (%),[5],15%
same,Population Membrane Permeable-Phenotype (%),[5],4%
same,Population Mitochondria Different-Phenotype (%),[5],58%
same,Population Mitotic Cells (%),[5],48%
same,Population Normal (%),[5],84%
same,Population Pyknosed Nuclei (%),[5],48%
same,Population Tubulin-Different-Phenotype (%),[5],35%
same,Total Cell Count,[5],254
same,Population Apoptotic (%),[6],11%
same,Population Fragmented Nuclei (%),[6],7%
same,Population Healthy Nuclei (%),[6],62%
same,Population Hoechst High Intensity Objects (%),[6],3%
same,Population Membrane Permeable-Phenotype (%),[6],9%
same,Population Mitochondria Different-Phenotype (%),[6],11%
same,Population Mitotic Cells (%),[6],88%
same,Population Normal (%),[6],96%
same,Population Pyknosed Nuclei (%),[6],29%
same,Population Tubulin-Different-Phenotype (%),[6],16%
same,Total Cell Count,[6],277
same,Population Apoptotic (%),[7],46%
same,Population Fragmented Nuclei (%),[7],13%
same,Population Healthy Nuclei (%),[7],38%
same,Population Hoechst High Intensity Objects (%),[7],18%
same,Population Membrane Permeable-Phenotype (%),[7],1%
same,Population Mitochondria Different-Phenotype (%),[7],75%
same,Population Mitotic Cells (%),[7],53%
same,Population Normal (%),[7],81%
same,Population Pyknosed Nuclei (%),[7],48%
same,Population Tubulin-Different-Phenotype (%),[7],67%
same,Total Cell Count,[7],194
same,Population Apoptotic (%),[8],3%
same,Population Fragmented Nuclei (%),[8],4%
same,Population Healthy Nuclei (%),[8],65%
same,Population Hoechst High Intensity Objects (%),[8],3%
same,Population Membrane Permeable-Phenotype (%),[8],4%
same,Population Mitochondria Different-Phenotype (%),[8],22%
same,Population Mitotic Cells (%),[8],96%
same,Population Normal (%),[8],96%
same,Population Pyknosed Nuclei (%),[8],30%
same,Population Tubulin-Different-Phenotype (%),[8],29%
same,Total Cell Count,[8],268
same,Population Apoptotic (%),[9],59%
same,Population Fragmented Nuclei (%),[9],14%
same,Population Healthy Nuclei (%),[9],48%
same,Population Hoechst High Intensity Objects (%),[9],16%
same,Population Membrane Permeable-Phenotype (%),[9],5%
same,Population Mitochondria Different-Phenotype (%),[9],21%
same,Population Mitotic Cells (%),[9],40%
same,Population Normal (%),[9],83%
same,Population Pyknosed Nuclei (%),[9],36%
same,Population Tubulin-Different-Phenotype (%),[9],25%
same,Total Cell Count,[9],312
same,Population Apoptotic (%),[10],5%
same,Population Fragmented Nuclei (%),[10],8%
same,Population Healthy Nuclei (%),[10],79%
same,Population Hoechst High Intensity Objects (%),[10],3%
same,Population Membrane Permeable-Phenotype (%),[10],3%
same,Population Mitochondria Different-Phenotype (%),[10],4%
same,Population Mitotic Cells (%),[10],94%
same,Population Normal (%),[10],96%
same,Population Pyknosed Nuclei (%),[10],11%
same,Population Tubulin-Different-Phenotype (%),[10],17%
same,Total Cell Count,[10],463
same,Population Apoptotic (%),[11],50%
same,Population Fragmented Nuclei (%),[11],18%
same,Population Healthy Nuclei (%),[11],41%
same,Population Hoechst High Intensity Objects (%),[11],16%
same,Population Membrane Permeable-Phenotype (%),[11],3%
same,Population Mitochondria Different-Phenotype (%),[11],60%
same,Population Mitotic Cells (%),[11],49%
same,Population Normal (%),[11],83%
same,Population Pyknosed Nuclei (%),[11],39%
same,Population Tubulin-Different-Phenotype (%),[11],53%
same,Total Cell Count,[11],237
same,Population Apoptotic (%),[12],11%
same,Population Fragmented Nuclei (%),[12],5%
same,Population Healthy Nuclei (%),[12],82%
same,Population Hoechst High Intensity Objects (%),[12],3%
same,Population Membrane Permeable-Phenotype (%),[12],4%
same,Population Mitochondria Different-Phenotype (%),[12],3%
same,Population Mitotic Cells (%),[12],88%
same,Population Normal (%),[12],96%
same,Population Pyknosed Nuclei (%),[12],11%
same,Population Tubulin-Different-Phenotype (%),[12],23%
same,Total Cell Count,[12],480
Cc1ccc2c(c1)c1c(n2CCc2ccc(C)nc2)CCN(C)C1 [LATREPIRDINE],Population Apoptotic (%),[1],65%
same,Population Fragmented Nuclei (%),[1],9%
same,Population Healthy Nuclei (%),[1],39%
same,Population Hoechst High Intensity Objects (%),[1],14%
same,Population Membrane Permeable-Phenotype (%),[1],0%
same,Population Mitochondria Different-Phenotype (%),[1],97%
same,Population Mitotic Cells (%),[1],34%
same,Population Normal (%),[1],85%
same,Population Pyknosed Nuclei (%),[1],51%
same,Population Tubulin-Different-Phenotype (%),[1],85%
same,Total Cell Count,[1],246
same,Population Apoptotic (%),[2],28%
same,Population Fragmented Nuclei (%),[2],6%
same,Population Healthy Nuclei (%),[2],38%
same,Population Hoechst High Intensity Objects (%),[2],2%
same,Population Membrane Permeable-Phenotype (%),[2],7%
same,Population Mitochondria Different-Phenotype (%),[2],64%
same,Population Mitotic Cells (%),[2],71%
same,Population Normal (%),[2],97%
same,Population Pyknosed Nuclei (%),[2],54%
same,Population Tubulin-Different-Phenotype (%),[2],39%
same,Total Cell Count,[2],209
same,Population Apoptotic (%),[3],89%
same,Population Fragmented Nuclei (%),[3],30%
same,Population Healthy Nuclei (%),[3],12%
same,Population Hoechst High Intensity Objects (%),[3],24%
same,Population Membrane Permeable-Phenotype (%),[3],8%
same,Population Mitochondria Different-Phenotype (%),[3],95%
same,Population Mitotic Cells (%),[3],10%
same,Population Normal (%),[3],75%
same,Population Pyknosed Nuclei (%),[3],57%
same,Population Tubulin-Different-Phenotype (%),[3],91%
same,Total Cell Count,[3],251
same,Population Apoptotic (%),[4],91%
same,Population Fragmented Nuclei (%),[4],5%
same,Population Healthy Nuclei (%),[4],13%
same,Population Hoechst High Intensity Objects (%),[4],4%
same,Population Mitochondria Different-Phenotype (%),[4],96%
same,Population Mitotic Cells (%),[4],8%
same,Population Normal (%),[4],95%
same,Population Pyknosed Nuclei (%),[4],80%
same,Population Tubulin-Different-Phenotype (%),[4],96%
same,Total Cell Count,[4],194
same,Population Apoptotic (%),[5],55%
same,Population Fragmented Nuclei (%),[5],7%
same,Population Healthy Nuclei (%),[5],42%
same,Population Hoechst High Intensity Objects (%),[5],14%
same,Population Membrane Permeable-Phenotype (%),[5],1%
same,Population Mitochondria Different-Phenotype (%),[5],96%
same,Population Mitotic Cells (%),[5],44%
same,Population Normal (%),[5],85%
same,Population Pyknosed Nuclei (%),[5],50%
same,Population Tubulin-Different-Phenotype (%),[5],87%
same,Total Cell Count,[5],276
same,Population Apoptotic (%),[6],29%
same,Population Fragmented Nuclei (%),[6],5%
same,Population Healthy Nuclei (%),[6],55%
same,Population Hoechst High Intensity Objects (%),[6],4%
same,Population Membrane Permeable-Phenotype (%),[6],11%
same,Population Mitochondria Different-Phenotype (%),[6],55%
same,Population Mitotic Cells (%),[6],70%
same,Population Normal (%),[6],95%
same,Population Pyknosed Nuclei (%),[6],39%
same,Population Tubulin-Different-Phenotype (%),[6],47%
same,Total Cell Count,[6],271
same,Population Apoptotic (%),[7],90%
same,Population Fragmented Nuclei (%),[7],35%
same,Population Healthy Nuclei (%),[7],16%
same,Population Hoechst High Intensity Objects (%),[7],24%
same,Population Membrane Permeable-Phenotype (%),[7],6%
same,Population Mitochondria Different-Phenotype (%),[7],96%
same,Population Mitotic Cells (%),[7],9%
same,Population Normal (%),[7],75%
same,Population Pyknosed Nuclei (%),[7],47%
same,Population Tubulin-Different-Phenotype (%),[7],93%
same,Total Cell Count,[7],242
same,Population Apoptotic (%),[8],93%
same,Population Fragmented Nuclei (%),[8],5%
same,Population Hoechst High Intensity Objects (%),[8],6%
same,Population Membrane Permeable-Phenotype (%),[8],2%
same,Population Mitochondria Different-Phenotype (%),[8],97%
same,Population Mitotic Cells (%),[8],6%
same,Population Normal (%),[8],93%
same,Population Pyknosed Nuclei (%),[8],77%
same,Population Tubulin-Different-Phenotype (%),[8],94%
same,Total Cell Count,[8],220
same,Population Apoptotic (%),[9],59%
same,Population Fragmented Nuclei (%),[9],11%
same,Population Healthy Nuclei (%),[9],61%
same,Population Hoechst High Intensity Objects (%),[9],10%
same,Population Membrane Permeable-Phenotype (%),[9],2%
same,Population Mitochondria Different-Phenotype (%),[9],62%
same,Population Mitotic Cells (%),[9],40%
same,Population Normal (%),[9],89%
same,Population Pyknosed Nuclei (%),[9],27%
same,Population Tubulin-Different-Phenotype (%),[9],67%
same,Total Cell Count,[9],332
same,Population Apoptotic (%),[10],32%
same,Population Fragmented Nuclei (%),[10],6%
same,Population Healthy Nuclei (%),[10],77%
same,Population Hoechst High Intensity Objects (%),[10],3%
same,Population Membrane Permeable-Phenotype (%),[10],8%
same,Population Mitochondria Different-Phenotype (%),[10],23%
same,Population Mitotic Cells (%),[10],67%
same,Population Normal (%),[10],96%
same,Population Pyknosed Nuclei (%),[10],16%
same,Population Tubulin-Different-Phenotype (%),[10],40%
same,Total Cell Count,[10],413
same,Population Apoptotic (%),[11],86%
same,Population Fragmented Nuclei (%),[11],41%
same,Population Healthy Nuclei (%),[11],21%
same,Population Hoechst High Intensity Objects (%),[11],24%
same,Population Mitotic Cells (%),[11],13%
same,Population Normal (%),[11],75%
same,Population Pyknosed Nuclei (%),[11],37%
same,Population Tubulin-Different-Phenotype (%),[11],94%
same,Total Cell Count,[11],246
same,Population Apoptotic (%),[12],87%
same,Population Fragmented Nuclei (%),[12],2%
same,Population Healthy Nuclei (%),[12],42%
same,Population Hoechst High Intensity Objects (%),[12],13%
same,Population Membrane Permeable-Phenotype (%),[12],2%
same,Population Mitochondria Different-Phenotype (%),[12],97%
same,Population Mitotic Cells (%),[12],12%
same,Population Normal (%),[12],86%
same,Population Pyknosed Nuclei (%),[12],55%
same,Population Tubulin-Different-Phenotype (%),[12],90%
same,Total Cell Count,[12],198
